# In ChEMBL document CHEMBL3351961, “In vitro antitumor activity evaluation of some 1,2,4-triazine derivatives bearing piperazine amide moiety against breast cancer cells” (Bioorg Med Chem, 2014):
# Test system: MCF7
# Assay: Cytotoxicity against human MCF7 cells after 24 hrs by MTT assay
# Format: functional, cell-based
# Conditions: MCF7, 24 h, in the assay text read “XTT assay” for “MTT assay”
# Procedure, shortened: (§1)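 Cells grown in RPMI with fetal calf serum, penicillin/streptomycin, 37 °C, 5% CO2. Seeded 2 × 10^4 cells/well, then 24 h. Medium replaced with compound at 3.9–500 µg/ml (DMSO stocks diluted in medium, final DMSO under 0.1%). XTT read-out of mitochondrial activity: 3 h at 37 °C, OD 480 nm (reference 680 nm). IC50 by non-linear regression; duplicate experiments; cisplatin positive control.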
row,Structure (SMILES),IC50 [µM]
1,O=C(CN1CCN(c2ccccc2Cl)CC1)N1CCN(c2nnc(-c3ccc(Cl)cc3)c(-c3ccc(Cl)cc3)n2)CC1,396
2,COc1ccc(-c2nnc(N3CCN(C(=O)CN4CCN(c5ccccc5OC)CC4)CC3)nc2-c2ccc(OC)cc2)cc1,> 821
3,O=C(CN1CCN(c2ccc(Cl)cc2)CC1)N1CCN(c2nnc(-c3ccc(Cl)cc3)c(-c3ccc(Cl)cc3)n2)CC1,> 803
4,O=C(CN1CCN(c2ccccc2Cl)CC1)N1CCN(c2nnc(-c3ccccc3)c(-c3ccccc3)n2)CC1,263
5,O=C(CN1CCN(c2ccc([N+](=O)[O-])cc2)CC1)N1CCN(c2nnc(-c3ccccc3)c(-c3ccccc3)n2)CC1,> 886
6,COc1ccc(-c2nnc(N3CCN(C(=O)CN4CCN(c5cccc(OC)c5)CC4)CC3)nc2-c2ccc(OC)cc2)cc1,> 821
7,Cc1ccc(-c2nnc(N3CCN(C(=O)CN4CCN(c5ccc([N+](=O)[O-])cc5)CC4)CC3)nc2-c2ccc(C)cc2)cc1,845
8,COc1cccc(N2CCN(CC(=O)N3CCN(c4nnc(-c5ccc(C)cc5)c(-c5ccc(C)cc5)n4)CC3)CC2)c1,867

# Test system: not listed separately
# Assay: Cytotoxicity against mouse NIH/3T3 cells after 24 hrs by MTT assay
# Format: cell-based
# Conditions: NIH3T3, 24 h, in the assay text read “XTT assay” for “MTT assay”
# Procedure, shortened: as §1
row,Structure (SMILES),IC50 [µM]
1,O=C(CN1CCN(c2ccccc2Cl)CC1)N1CCN(c2nnc(-c3ccc(Cl)cc3)c(-c3ccc(Cl)cc3)n2)CC1,> 803
2,COc1ccc(-c2nnc(N3CCN(C(=O)CN4CCN(c5ccccc5OC)CC4)CC3)nc2-c2ccc(OC)cc2)cc1,> 821
3,O=C(CN1CCN(c2ccc(Cl)cc2)CC1)N1CCN(c2nnc(-c3ccc(Cl)cc3)c(-c3ccc(Cl)cc3)n2)CC1,> 803
4,O=C(CN1CCN(c2ccccc2Cl)CC1)N1CCN(c2nnc(-c3ccccc3)c(-c3ccccc3)n2)CC1,350
5,O=C(CN1CCN(c2ccc([N+](=O)[O-])cc2)CC1)N1CCN(c2nnc(-c3ccccc3)c(-c3ccccc3)n2)CC1,> 886
6,COc1ccc(-c2nnc(N3CCN(C(=O)CN4CCN(c5cccc(OC)c5)CC4)CC3)nc2-c2ccc(OC)cc2)cc1,> 821
7,Cc1ccc(-c2nnc(N3CCN(C(=O)CN4CCN(c5ccc([N+](=O)[O-])cc5)CC4)CC3)nc2-c2ccc(C)cc2)cc1,> 845
8,COc1cccc(N2CCN(CC(=O)N3CCN(c4nnc(-c5ccc(C)cc5)c(-c5ccc(C)cc5)n4)CC3)CC2)c1,> 866
